From ChEMBL document CHEMBL1921787, “Synthesis and antihepatotoxic activity of 5-(2,3-dihydro-1,4-benzodioxane-6-yl)-3-substituted-phenyl-4,5-dihydro-1H-pyrazole derivatives” (2011)
Activity calls are given as the source filed them. No cut-off for these calls is given here.

Columns and labels:
Rattus norvegicus [1] = experiment: Antihepatotoxic activity against CCl4-induced liver damage in rat assessed as decrease in serum SGOT level at 10 mg/kg, po by calorimetric assay (reference value: 74.52 +/- 0.695 IU/L); format: functional
Rattus norvegicus [2] = experiment: Antihepatotoxic activity against CCl4-induced liver damage in rat assessed as decrease in serum SGPT level at 10 mg/kg, po by calorimetric assay (reference value: 85.27 +/- 2.05 IU/L); format: functional
Rattus norvegicus [3] = experiment: Antihepatotoxic activity against CCl4-induced liver damage in rat assessed as decrease in ALP level at 10 mg/kg, po after 1 hr by photoelectric reading analysis (reference value: 66.157 +/- 2.886 KA); format: functional
Rattus norvegicus [4] = experiment: Antihepatotoxic activity against CCl4-induced liver damage in rat assessed as increase in total protein level at 10 mg/kg, po (reference value: 3.54 +/- 0.67 g/dl); format: functional
Rattus norvegicus [5] = experiment: Antihepatotoxic effect against CCl4-induced liver damage in rat assessed as appearance of moderate sinusoidal dilution around central vein at 10 mg/kg, po by microscopic examination-based histopathological analysis; format: functional, organism-based; design: dose 10 mg/kg
Method in brief: (§1)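 Livers taken from Wistar rats (n = 5 per group) dosed with CCl4 1.5 ml/kg p.o. plus agents at 10 mg/kg p.o.; silymarin reference and normal controls included. Liver sections examined microscopically and scored descriptively for necrosis, inflammation, sinusoidal dilatation, central vein appearance, cytoplasmic staining, parenchyma and vascular change.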

Rattus norvegicus [6] = experiment: Antihepatotoxic effect against CCl4-induced liver damage in rat assessed as fine vascular changes in hepatocytes at 10 mg/kg, po by microscopic examination-based histopathological analysis; format: functional, organism-based; design: dose 10 mg/kg; conditions: Hepatocyte; method in brief: as §1
Rattus norvegicus [7] = experiment: Antihepatotoxic effect against CCl4-induced liver damage in rat assessed as appearance of normal parenchyma at 10 mg/kg, po by microscopic examination-based histopathological analysis; format: functional, organism-based; design: dose 10 mg/kg; method in brief: as §1
Rattus norvegicus [8] = experiment: Antihepatotoxic effect against CCl4-induced liver damage in rat assessed as appearance of sinusoidal dilution in centrizonal area at 10 mg/kg, po by microscopic examination-based histopathological analysis; format: functional, organism-based; design: dose 10 mg/kg; method in brief: as §1
Rattus norvegicus [9] = experiment: Antihepatotoxic effect against CCl4-induced liver damage in rat assessed as appearance of uniformly stained cytoplasm at 10 mg/kg, po by microscopic examination-based histopathological analysis; format: functional, organism-based; design: dose 10 mg/kg; method in brief: as §1
Rattus norvegicus [10] = experiment: Antihepatotoxic effect against CCl4-induced liver damage in rat assessed as appearance of mild dilution of sinusoidal spaces at 10 mg/kg, po by microscopic examination-based histopathological analysis; format: functional, organism-based; design: dose 10 mg/kg; conditions: Sinusoidal space; method in brief: as §1
Rattus norvegicus [11] = experiment: Antihepatotoxic effect against CCl4-induced liver damage in rat assessed as appearance of visible central vein at 10 mg/kg, po by microscopic examination-based histopathological analysis; format: functional, organism-based; design: dose 10 mg/kg; method in brief: as §1
Rattus norvegicus [12] = experiment: Antihepatotoxic effect against CCl4-induced liver damage in rat assessed as absence of necrosis at 10 mg/kg, po by microscopic examination-based histopathological analysis; format: functional, organism-based; design: dose 10 mg/kg; method in brief: as §1
Rattus norvegicus [13] = experiment: Antihepatotoxic effect against CCl4-induced liver damage in rat assessed as appearance of moderate sinusoidal dilution at 10 mg/kg, po by microscopic examination-based histopathological analysis; format: functional, organism-based; design: dose 10 mg/kg; method in brief: as §1
Rattus norvegicus [14] = experiment: Antihepatotoxic effect against CCl4-induced liver damage in rat assessed as appearance of little dilution at 10 mg/kg, po by microscopic examination-based histopathological analysis; format: functional, organism-based; design: dose 10 mg/kg; method in brief: as §1
Rattus norvegicus [15] = experiment: Antihepatotoxic effect against CCl4-induced liver damage in rat assessed as appearance of clear central vein at 10 mg/kg, po by microscopic examination-based histopathological analysis; format: functional, organism-based; design: dose 10 mg/kg; method in brief: as §1

For `c1ccc(C2=NNC(c3ccc4c(c3)OCCO4)C2)cc1` (stereo not drawn), the Activity (Rattus norvegicus [1]) was 62.85 IU/L, the Activity (Rattus norvegicus [2]) was 65 IU/L and the Activity (Rattus norvegicus [3]) was 53.14 KA. For the same compound, the Activity (Rattus norvegicus [4]) was 4.04 g/dL, the Activity (Rattus norvegicus [5]) was “Active” and the Activity (Rattus norvegicus [6]) was “Active”.
`COc1ccc(C2=NNC(c3ccc4c(c3)OCCO4)C2)cc1OC` (stereo not drawn) gave an Activity (Rattus norvegicus [1]) of 58.85 IU/L, an Activity (Rattus norvegicus [2]) of 64.95 IU/L and an Activity (Rattus norvegicus [3]) of 49.48 KA. The Activity (Rattus norvegicus [4]) was 3.82 g/dL, the Activity (Rattus norvegicus [7]) was “Active” and the Activity (Rattus norvegicus [8]) was “Active”.
SILYMARIN gave an Activity (Rattus norvegicus [1]) of 56.2 IU/L, an Activity (Rattus norvegicus [2]) of 61.3 IU/L and an Activity (Rattus norvegicus [3]) of 48.6 KA. For the same compound, the Activity (Rattus norvegicus [4]) was 4.2 g/dL, the Activity (Rattus norvegicus [9]) was “Active” and the Activity (Rattus norvegicus [10]) was “Active”. For the same compound, the Activity (Rattus norvegicus [11]) was “Active” and the Activity (Rattus norvegicus [12]) was “Active”.
Compound `Oc1ccc(C2=NNC(c3ccc4c(c3)OCCO4)C2)c(O)c1` (stereo not drawn) has an Activity (Rattus norvegicus [1]) of 58.57 IU/L, an Activity (Rattus norvegicus [2]) of 62.09 IU/L and an Activity (Rattus norvegicus [3]) of 58.22 KA. For the same compound, the Activity (Rattus norvegicus [4]) was 3.82 g/dL, the Activity (Rattus norvegicus [13]) was “Active” and the Activity (Rattus norvegicus [7]) was “Active”.
`Clc1ccc(C2=NNC(c3ccc4c(c3)OCCO4)C2)cc1` (stereo not drawn) gave an Activity (Rattus norvegicus [1]) of 63.42 IU/L, an Activity (Rattus norvegicus [2]) of 65.81 IU/L and an Activity (Rattus norvegicus [3]) of 46.06 KA. The Activity (Rattus norvegicus [4]) was 3.91 g/dL, the Activity (Rattus norvegicus [5]) was “Active” and the Activity (Rattus norvegicus [6]) was “Active”.
`Cc1cccc(C2=NNC(c3ccc4c(c3)OCCO4)C2)c1` (stereo not drawn) was tested, and the Activity (Rattus norvegicus [1]) was 64.85 IU/L, the Activity (Rattus norvegicus [2]) was 64.13 IU/L and the Activity (Rattus norvegicus [3]) was 55.74 KA. The Activity (Rattus norvegicus [4]) was 3.98 g/dL, the Activity (Rattus norvegicus [14]) was “Active” and the Activity (Rattus norvegicus [15]) was “Active”.
